Laboratory results as given in ChEMBL document CHEMBL4364297, “Probing the Ligand-Binding Pocket of BTN3A1” (J Med Chem, 2019).
Calls of active or inactive are those of the source. The calls are words filed in the database; no cut-off is given here.

How the values were obtained:
[1] = biological target: T1, Butyrophilin subfamily 3 member A1 (Homo sapiens, UniProt O00481); test: Activation of BTN3A1 in human PBMC-derived Vgamma9/Vdelta2 T cells assessed as induction of IL2-stimulated IFNgamma production measured after 48 hrs by ELISA
Target sequence in this assay (O00481 whole entry): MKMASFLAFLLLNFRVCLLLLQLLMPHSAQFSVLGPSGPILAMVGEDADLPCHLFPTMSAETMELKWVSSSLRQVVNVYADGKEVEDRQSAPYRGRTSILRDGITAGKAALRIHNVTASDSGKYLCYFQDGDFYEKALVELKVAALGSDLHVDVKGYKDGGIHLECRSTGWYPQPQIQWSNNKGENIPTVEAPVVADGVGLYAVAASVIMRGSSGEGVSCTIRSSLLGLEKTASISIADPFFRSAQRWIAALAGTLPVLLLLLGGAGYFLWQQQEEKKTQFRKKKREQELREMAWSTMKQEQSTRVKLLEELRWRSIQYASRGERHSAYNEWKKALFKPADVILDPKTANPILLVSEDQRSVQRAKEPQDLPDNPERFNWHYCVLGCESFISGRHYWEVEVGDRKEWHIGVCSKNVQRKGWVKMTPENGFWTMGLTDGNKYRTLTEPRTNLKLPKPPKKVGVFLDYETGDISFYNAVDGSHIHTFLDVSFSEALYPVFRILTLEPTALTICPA

[2] = Drug uptake in human PBMC assessed as parent compound remaining at 10 uM measured after 6 hrs by UPLC-MS analysis; format: ADME, cell-based; conditions: PBMC (peripheral blood mononuclear cells), read-out: Drug uptake
Summary of the method: (§1)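 Compound at 10 μM final was added to human PBMCs (1,000,000 cells/mL) suspended in T cell media and incubated. The supernatant was collected and stored at –20 °C, then analysed by UPLC-MS on a C18 column (25% to 80% acetonitrile over 8 min). The integrated molecular-ion signal is reported relative to t = 0.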

[3] = biological target: T1, Butyrophilin subfamily 3 member A1; test: (§2) Activation of BTN3A1 in human PBMC-derived Vgamma9/Vdelta2 T cells assessed as induction of IL2-stimulated cell proliferation by measuring increase in CD3+ cells preincubated for 3 days followed by 11 days incubation post compound washout and subsequent IL2 stimulation for every 3 days measured after 14 days by flow cytometry; format: cell-based
Target sequence in this assay (O00481 whole entry): as above

[4] = biological target: T1, Butyrophilin subfamily 3 member A1; test: as §2, with “CD3+ cells at 10 uM preincubated for” for “CD3+ cells preincubated for”, “flow cytometry relative to control” for “flow cytometry”; format: cell-based
Target sequence in this assay (O00481 30-513 limits assumed): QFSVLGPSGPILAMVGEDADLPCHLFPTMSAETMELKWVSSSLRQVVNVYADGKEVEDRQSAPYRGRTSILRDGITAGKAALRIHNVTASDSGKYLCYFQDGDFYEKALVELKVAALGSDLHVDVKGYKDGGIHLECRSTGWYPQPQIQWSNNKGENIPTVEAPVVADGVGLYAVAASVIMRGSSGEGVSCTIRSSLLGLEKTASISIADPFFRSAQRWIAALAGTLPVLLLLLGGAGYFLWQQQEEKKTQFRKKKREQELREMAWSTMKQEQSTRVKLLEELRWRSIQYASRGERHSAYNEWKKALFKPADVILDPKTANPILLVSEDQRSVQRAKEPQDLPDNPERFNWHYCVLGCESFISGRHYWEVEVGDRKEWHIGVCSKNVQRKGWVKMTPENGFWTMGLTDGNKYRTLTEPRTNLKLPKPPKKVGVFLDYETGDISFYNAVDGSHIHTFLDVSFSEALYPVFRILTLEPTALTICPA

[5] = biological target: T1, Butyrophilin subfamily 3 member A1; test: as §2, with “CD3+ cells up to 100 uM preincubated for” for “CD3+ cells preincubated for”; format: cell-based
Target sequence in this assay (O00481 30-513 limits assumed): as above

[6] = Drug uptake in human PBMC assessed as parent compound remaining at 10 uM measured after 24 hrs by UPLC-MS analysis; format: ADME, cell-based; conditions: PBMC (peripheral blood mononuclear cells), read-out: Drug uptake; summary of the method: as §1
[7] = Drug uptake in T cell media assessed as parent compound remaining at 10 uM measured after 48 hrs by UPLC-MS analysis
Summary of the method: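 This was the cell-free control. Compound at 10 μM final was held in T cell media without PBMCs, and loss of the parent compound was followed over time. Supernatant was analysed by UPLC-MS on a C18 column (25% to 80% acetonitrile gradient over 8 min). The molecular-ion integral is expressed relative to t = 0.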

[8] = biological target: Butyrophilin subfamily 3 member A1 (Homo sapiens, UniProt O00481, R499A); test: Displacement of GDP-BODIPY from C-terminal 6His-tagged BTN3A1 R499A mutant (unknown origin) expressed in Escherichia coli BL21 (DE) measured after 60 mins by fluorescence polarization assay
Sequence of Butyrophilin subfamily 3 member A1 (Homo sapiens, UniProt O00481, R499A) (O00481 30-513 R499A limits assumed): as the sequence (O00481 30-513 limits assumed) above, with R470A counted along it

[9] = biological target: Butyrophilin subfamily 3 member A1 (Homo sapiens, UniProt O00481, R442A); test: Displacement of GDP-BODIPY from C-terminal 6His-tagged BTN3A1 R442A mutant (unknown origin) expressed in Escherichia coli BL21 (DE) measured after 60 mins by fluorescence polarization assay
Sequence of Butyrophilin subfamily 3 member A1 (Homo sapiens, UniProt O00481, R442A) (O00481 30-513 R442A limits assumed): as the sequence (O00481 30-513 limits assumed) above, with R413A counted along it

[10] = biological target: Butyrophilin subfamily 3 member A1 (Homo sapiens, UniProt O00481, M424A); test: Displacement of GDP-BODIPY from C-terminal 6His-tagged BTN3A1 M424A mutant (unknown origin) expressed in Escherichia coli BL21 (DE) measured after 60 mins by fluorescence polarization assay
Sequence of Butyrophilin subfamily 3 member A1 (Homo sapiens, UniProt O00481, M424A) (O00481 30-513 M424A limits assumed): as the sequence (O00481 30-513 limits assumed) above, with M395A counted along it
Summary of the method: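 GDP-BODIPY probe (750 nM final) was incubated with 10 μM mutant BTN3A1 full intracellular domain in 100 mM NaCl, 50 mM Tris, 5 mM β-mercaptoethanol, pH 7.5. Test ligand was added at varying concentrations, and plates were kept 60 min in the dark. FP was read at 485/535 nm in triplicate, with at least 3 independent experiments. Probe in buffer served as the negative control and probe with protein as the positive control. IC50 was obtained by 4-parameter nonlinear regression.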

[11] = biological target: Butyrophilin subfamily 3 member A1 (Homo sapiens, UniProt O00481, W421A); test: Displacement of GDP-BODIPY from C-terminal 6His-tagged BTN3A1 W421A mutant (unknown origin) expressed in Escherichia coli BL21 (DE) measured after 60 mins by fluorescence polarization assay
Sequence of Butyrophilin subfamily 3 member A1 (Homo sapiens, UniProt O00481, W421A) (O00481 30-513 W421A limits assumed): as the sequence (O00481 30-513 limits assumed) above, with W392A counted along it

[12] = biological target: T1, Butyrophilin subfamily 3 member A1; test: Displacement of GDP-BODIPY from C-terminal 6His-tagged BTN3A1 full […] domain (unknown origin) expressed in Escherichia coli BL21 (DE) measured after 60 mins by fluorescence polarization assay
Target sequence in this assay (O00481 whole entry): as the sequence (O00481 whole entry) above

[13] = biological target: Butyrophilin subfamily 3 member A1 (Homo sapiens, UniProt O00481, R448A); test: Displacement of GDP-BODIPY from C-terminal 6His-tagged BTN3A1 R448A mutant (unknown origin) expressed in Escherichia coli BL21 (DE) measured after 60 mins by fluorescence polarization assay
Sequence of Butyrophilin subfamily 3 member A1 (Homo sapiens, UniProt O00481, R448A) (O00481 30-513 R448A limits assumed): as the sequence (O00481 30-513 limits assumed) above, with R419A counted along it

[14] = biological target: T1, Butyrophilin subfamily 3 member A1; test: Displacement of GDP-BODIPY from C-terminal 6His-tagged BTN3A1 B30.2 domain (unknown origin) expressed in Escherichia coli BL21 (DE) measured after 60 mins by fluorescence polarization assay
Target sequence in this assay (O00481 whole entry): as the sequence (O00481 whole entry) above

[15] = biological target: T1, Butyrophilin subfamily 3 member A1; test: as §2, with “CD3+ cells at 0.1 uM preincubated for” for “CD3+ cells preincubated for”, “flow cytometry relative to control” for “flow cytometry”; format: cell-based
Target sequence in this assay (O00481 30-513 limits assumed): as the sequence (O00481 30-513 limits assumed) above

With `C/C(=C\CCP(=O)(CP(=O)(OCOC(=O)C(C)(C)C)OCOC(=O)C(C)(C)C)OCOC(=O)C(C)(C)C)CO` (centres undefined) the EC50 ([1]; read-out: EC50) was > 1000 nM.

With `O=P([O-])([O-])OP(=O)([O-])[O-].[Na+].[Na+].[Na+].[Na+]` [SODIUM PYROPHOSPHATE] the EC50 [1] was “Not Active”.

In the case of `C/C(=C\CCCCP(=O)(OCOC(=O)C(C)(C)C)OCOC(=O)C(C)(C)C)CO`, the remaining at 6 h, 10 µM [2] is reported as 44%, the EC50 [3] is reported as “Not Active” and the Activity [4] is reported as 28.1%. For the same compound, the EC50 [1] was “Not Active”, the Activity [5] was “inactive” and the remaining at 24 h, 10 µM [6] was < 1%. The Drug uptake [7] was 44%.

For `C/C(=C\CCCCP(=O)([O-])[O-])CO.[Na+].[Na+]`, the EC50 [3] was “Not Active”, the IC50 [8] was 3.72 mM and the EC50 [1] was “Not Active”. For the same compound, the Activity [5] was “inactive”, the IC50 [9] was 3.43 mM and the IC50 [10] was 5.35 mM. The IC50 [11] was 3.24 mM, the IC50 [12] was 1.07 mM and the IC50 [13] was 4.62 mM.

Work on `C/C(=C\CCP(=O)(O)O)CO` yielded an IC50 [8] of 3.83 mM, an EC50 ([1]; read-out: EC50) of 3400 nM and an IC50 [9] of 3.22 mM. It also gave an IC50 [14] of 2.56 mM, an IC50 [10] of 3.39 mM and an IC50 [11] of 3.19 mM. It also gave an IC50 [12] of 3.85 mM and an IC50 [13] of 3.93 mM.

For `C/C(=C\CCP(=O)(OCOC(=O)C(C)(C)C)OCOC(=O)C(C)(C)C)CO`, the remaining at 6 h, 10 µM [2] was 58%, the EC50 ([1]; read-out: EC50) was 15 nM and the Activity [15] was “Active”. The remaining at 24 h, 10 µM [6] was < 1% and the Drug uptake [7] was 63%.

For `COP(=O)(CCCC/C=C(\C)CO)OC`, the Activity [5] was “inactive”.

In the case of `C/C(=C\CCP(=O)(O)CP(=O)(O)O)CO`, the EC50 ([1]; read-out: EC50) is reported as > 100000 nM and the IC50 [14] is reported as 0.103 mM.

In the case of `CC(C)=CCCCCP(=O)(OCOC(=O)C(C)(C)C)OCOC(=O)C(C)(C)C`, the Activity [5] is reported as “inactive”.

Work on `C/C(=C\COP(=O)(O)OP(=O)(O)O)CO` yielded an Activity [15] of 64%.

`C/C(=C\CCP(=O)(O)OP(=O)(O)O)CO` showed an EC50 ([1]; read-out: EC50) of 2 nM, an IC50 [14] of 0.00787 mM and an IC50 [12] of 0.00787 mM.
